Measurements from ChEMBL document CHEMBL1136530, “Synthesis, stereochemical assignment and biological activity of a novel series of C-4" modified aza-macrolides” (2003).
In brackets after ≈: the same amount, converted by molar mass.

How the values were obtained:
Format in all cases: functional
[1] = system: Pasteurella multocida; assay: Minimum inhibitory concentration against Pasteurella multocida
Method in brief: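 P. multocida strain 59A0067 (turkey origin), grown overnight on BHI plates; colonies in saline at OD625 0.09 (0.5 McFarland), diluted 1:100 in BHI broth. Two-fold serial dilutions in BHI microdilution, about 5×10⁵ cfu/mL final, 37 °C for 18 h. MIC is the lowest concentration with A600 ≤ 0.025.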

[2] = system: Escherichia coli; assay: Minimum inhibitory concentration against Escherichia coli
[3] = system: Mus musculus; assay: In vivo effective dose against Pasteurella multocida infection in mouse
Method in brief: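 Mice infected with P. multocida serotype 5A. Subcutaneous dosing 0.5 h post-infection at 5 to 80 mg/kg. ED50 calculated from the number of mice surviving four days after infection.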

SMILES | MIC [1] [µg/mL] | MIC [2] [µg/mL] | ED50 [3] [mg/kg]
CC[C@H]1OC(=O)[C@H](C)[C@@H](O[C@H]2C[C@@](C)(OC)[C@]3(CO3)[C@H](C)O2)[C@H](C)[C@@H](O[C@@H]2O[C@H](C)C[C@H](N(C)C)[C@H]2O)[C@](C)(O)C[C@@H](C)CN[C@H](C)[C@@H](O)[C@]1(C)O | 0.1 (≈ 0.134 µM) | 3.13 (≈ 4.19 µM) | 
CC[C@H]1OC(=O)[C@H](C)[C@@H](O[C@H]2C[C@@](C)(OC)[C@@](O)(C#CCN(C)C)[C@H](C)O2)[C@H](C)[C@@H](O[C@@H]2O[C@H](C)C[C@H](N(C)C)[C@H]2O)[C@](C)(O)C[C@@H](C)CN(C)[C@H](C)[C@@H](O)[C@]1(C)O | 0.1 (≈ 0.12 µM) | 0.39 (≈ 0.47 µM) | 40
CC[C@H]1OC(=O)[C@H](C)[C@@H](O[C@H]2C[C@@](C)(OC)[C@](C)(O)[C@H](C)O2)[C@H](C)[C@@H](O[C@@H]2O[C@H](C)C[C@H](N(C)C)[C@H]2O)[C@](C)(O)C[C@@H](C)CN(C)[C@H](C)[C@@H](O)[C@]1(C)O | 0.1 (≈ 0.131 µM) | 0.78 (≈ 1.02 µM) | 26
CC[C@H]1OC(=O)[C@H](C)[C@@H](O[C@H]2C[C@@](C)(OC)[C@@](O)(c3ccccc3)[C@H](C)O2)[C@H](C)[C@@H](O[C@@H]2O[C@H](C)C[C@H](N(C)C)[C@H]2O)[C@](C)(O)C[C@@H](C)CN[C@H](C)[C@@H](O)[C@]1(C)O | 3.13 (≈ 3.86 µM) | 12.5 (≈ 15.4 µM) | 
CC[C@H]1OC(=O)[C@H](C)[C@@H](O[C@H]2C[C@@](C)(OC)[C@@](O)(c3nccn3C)[C@H](C)O2)[C@H](C)[C@@H](O[C@@H]2O[C@H](C)C[C@H](N(C)C)[C@H]2O)[C@](C)(O)C[C@@H](C)CN(C)[C@H](C)[C@@H](O)[C@]1(C)O | 0.05 (≈ 0.0603 µM) | 0.39 (≈ 0.47 µM) | 
CC[C@H]1OC(=O)[C@H](C)[C@@H](O[C@H]2C[C@@](C)(OC)[C@@](O)(c3cc4ccccc4n3C)[C@H](C)O2)[C@H](C)[C@@H](O[C@@H]2O[C@H](C)C[C@H](N(C)C)[C@H]2O)[C@](C)(O)C[C@@H](C)CN[C@H](C)[C@@H](O)[C@]1(C)O | 0.2 (≈ 0.231 µM) | 3.13 (≈ 3.62 µM) | > 40
CC[C@H]1OC(=O)[C@H](C)[C@@H](O[C@H]2C[C@@](C)(OC)[C@@]3(CO3)[C@H](C)O2)[C@H](C)[C@@H](O[C@@H]2O[C@H](C)C[C@H](N(C)C)[C@H]2O)[C@](C)(O)C[C@@H](C)CN[C@H](C)[C@@H](O)[C@]1(C)O | < 0.1 | 1.56 (≈ 2.09 µM) | 31
CC[C@H]1OC(=O)[C@H](C)[C@@H](O[C@H]2C[C@@](C)(OC)[C@@](O)(c3ccco3)[C@H](C)O2)[C@H](C)[C@@H](O[C@@H]2O[C@H](C)C[C@H](N(C)C)[C@H]2O)[C@](C)(O)C[C@@H](C)CN[C@H](C)[C@@H](O)[C@]1(C)O | 0.2 (≈ 0.25 µM) | 1.56 (≈ 1.95 µM) | 72
CC[C@H]1OC(=O)[C@H](C)[C@@H](O[C@H]2C[C@@](C)(OC)[C@@](O)(C#CCOC)[C@H](C)O2)[C@H](C)[C@@H](O[C@@H]2O[C@H](C)C[C@H](N(C)C)[C@H]2O)[C@](C)(O)C[C@@H](C)CN[C@H](C)[C@@H](O)[C@]1(C)O | 0.2 (≈ 0.249 µM) | 3.13 (≈ 3.9 µM) | 20
CC[C@H]1OC(=O)[C@H](C)[C@@H](O[C@H]2C[C@@](C)(OC)[C@](C)(O)[C@H](C)O2)[C@H](C)[C@@H](O[C@@H]2O[C@H](C)C[C@H](N(C)C)[C@H]2O)[C@](C)(O)C[C@@H](C)CN[C@H](C)[C@@H](O)[C@]1(C)O | < 0.1 | 0.78 (≈ 1.04 µM) | 28
C#C[C@@]1(O)[C@H](C)O[C@@H](O[C@H]2[C@H](C)[C@@H](O[C@@H]3O[C@H](C)C[C@H](N(C)C)[C@H]3O)[C@](C)(O)C[C@@H](C)CN[C@H](C)[C@@H](O)[C@](C)(O)[C@@H](CC)OC(=O)[C@@H]2C)C[C@@]1(C)OC | < 0.1 | 3.13 (≈ 4.12 µM) | 24
CC[C@H]1OC(=O)[C@H](C)[C@@H](O[C@H]2C[C@@](C)(OC)[C@@](O)(CC)[C@H](C)O2)[C@H](C)[C@@H](O[C@@H]2O[C@H](C)C[C@H](N(C)C)[C@H]2O)[C@](C)(O)C[C@@H](C)CN[C@H](C)[C@@H](O)[C@]1(C)O | 0.2 (≈ 0.262 µM) | 1.56 (≈ 2.04 µM) | 61
CC[C@H]1OC(=O)CC(O)[C@H](C)[C@@H](OC2O[C@H](C)[C@@H](O)[C@H](N(C)C)[C@H]2O)[C@@H](CCN2C[C@H](C)C[C@H](C)C2)CC(C)C(=O)/C=C/C(C)=C/[C@@H]1CO[C@@H]1O[C@H](C)[C@@H](O)[C@@H](OC)[C@H]1OC (stereo partly specified) | 0.78 (≈ 0.897 µM) | 50 (≈ 57.5 µM) | 
CC[C@H]1OC(=O)[C@H](C)[C@@H](O[C@H]2C[C@@](C)(OC)[C@@](O)(CCCOC)[C@H](C)O2)[C@H](C)[C@@H](O[C@@H]2O[C@H](C)C[C@H](N(C)C)[C@H]2O)[C@](C)(O)C[C@@H](C)CN[C@H](C)[C@@H](O)[C@]1(C)O | 0.2 (≈ 0.248 µM) | 0.78 (≈ 0.966 µM) | 49
C=C[C@@]1(O)[C@H](C)O[C@@H](O[C@H]2[C@H](C)[C@@H](O[C@@H]3O[C@H](C)C[C@H](N(C)C)[C@H]3O)[C@](C)(O)C[C@@H](C)CN[C@H](C)[C@@H](O)[C@](C)(O)[C@@H](CC)OC(=O)[C@@H]2C)C[C@@]1(C)OC | 0.2 (≈ 0.263 µM) | 1.56 (≈ 2.05 µM) | 66
CC[C@H]1OC(=O)[C@H](C)[C@@H](O[C@H]2C[C@@](C)(OC)[C@@](O)(c3cccnc3)[C@H](C)O2)[C@H](C)[C@@H](O[C@@H]2O[C@H](C)C[C@H](N(C)C)[C@H]2O)[C@](C)(O)C[C@@H](C)CN[C@H](C)[C@@H](O)[C@]1(C)O | 0.39 (≈ 0.48 µM) | 3.13 (≈ 3.85 µM) | > 40
CC[C@H]1OC(=O)[C@H](C)[C@@H](O[C@H]2C[C@@](C)(OC)[C@@](O)(c3cccs3)[C@H](C)O2)[C@H](C)[C@@H](O[C@@H]2O[C@H](C)C[C@H](N(C)C)[C@H]2O)[C@](C)(O)C[C@@H](C)CN[C@H](C)[C@@H](O)[C@]1(C)O | 0.78 (≈ 0.955 µM) | 3.13 (≈ 3.83 µM) | > 80

Now from value to compound, other results behind:

MIC [1] [µg/mL] | MIC [2] [µg/mL] | SMILES | ED50 [3] [mg/kg]
0.1 (≈ 0.122 µM) | 1.56 (≈ 1.9 µM) | CC[C@H]1OC(=O)[C@H](C)[C@@H](O[C@H]2C[C@@](C)(OC)[C@@](O)(CCCOC)[C@H](C)O2)[C@H](C)[C@@H](O[C@@H]2O[C@H](C)C[C@H](N(C)C)[C@H]2O)[C@](C)(O)C[C@@H](C)CN(C)[C@H](C)[C@@H](O)[C@]1(C)O | > 80
0.39 (≈ 0.501 µM) | 6.25 (≈ 8.02 µM) | CC[C@H]1OC(=O)[C@H](C)[C@@H](O[C@H]2C[C@@](C)(OC)[C@@](O)(CCO)[C@H](C)O2)[C@H](C)[C@@H](O[C@@H]2O[C@H](C)C[C@H](N(C)C)[C@H]2O)[C@](C)(O)C[C@@H](C)CN[C@H](C)[C@@H](O)[C@]1(C)O | 
0.2 (≈ 0.245 µM) | 1.56 (≈ 1.91 µM) | CC[C@H]1OC(=O)[C@H](C)[C@@H](O[C@H]2C[C@@](C)(OC)[C@@](O)(C#CCN(C)C)[C@H](C)O2)[C@H](C)[C@@H](O[C@@H]2O[C@H](C)C[C@H](N(C)C)[C@H]2O)[C@](C)(O)C[C@@H](C)CN[C@H](C)[C@@H](O)[C@]1(C)O | 22
0.1 (≈ 0.129 µM) | 0.78 (≈ 1.01 µM) | C#C[C@@]1(O)[C@H](C)O[C@@H](O[C@H]2[C@H](C)[C@@H](O[C@@H]3O[C@H](C)C[C@H](N(C)C)[C@H]3O)[C@](C)(O)C[C@@H](C)CN(C)[C@H](C)[C@@H](O)[C@](C)(O)[C@@H](CC)OC(=O)[C@@H]2C)C[C@@]1(C)OC | 33
0.78 (≈ 0.961 µM) | 3.13 (≈ 3.85 µM) | CC[C@H]1OC(=O)[C@H](C)[C@@H](O[C@H]2C[C@@](C)(OC)[C@@](O)(c3ccccn3)[C@H](C)O2)[C@H](C)[C@@H](O[C@@H]2O[C@H](C)C[C@H](N(C)C)[C@H]2O)[C@](C)(O)C[C@@H](C)CN[C@H](C)[C@@H](O)[C@]1(C)O | > 40
0.2 (≈ 0.254 µM) | 1.56 (≈ 1.98 µM) | CC#C[C@@]1(O)[C@H](C)O[C@@H](O[C@H]2[C@H](C)[C@@H](O[C@@H]3O[C@H](C)C[C@H](N(C)C)[C@H]3O)[C@](C)(O)C[C@@H](C)CN(C)[C@H](C)[C@@H](O)[C@](C)(O)[C@@H](CC)OC(=O)[C@@H]2C)C[C@@]1(C)OC | 42
0.05 (≈ 0.0612 µM) | 0.39 (≈ 0.477 µM) | CC[C@H]1OC(=O)[C@H](C)[C@@H](O[C@H]2C[C@@](C)(OC)[C@@](O)(C#CCOC)[C@H](C)O2)[C@H](C)[C@@H](O[C@@H]2O[C@H](C)C[C@H](N(C)C)[C@H]2O)[C@](C)(O)C[C@@H](C)CN(C)[C@H](C)[C@@H](O)[C@]1(C)O | 29
0.1 (≈ 0.126 µM) | 3.13 (≈ 3.94 µM) | CC[C@H]1OC(=O)[C@H](C)[C@@H](O[C@H]2C[C@@](C)(OC)[C@@](O)(CSC)[C@H](C)O2)[C@H](C)[C@@H](O[C@@H]2O[C@H](C)C[C@H](N(C)C)[C@H]2O)[C@](C)(O)C[C@@H](C)CN[C@H](C)[C@@H](O)[C@]1(C)O | 44
< 0.1 | 0.78 (≈ 1.01 µM) | C=CC[C@@]1(O)[C@H](C)O[C@@H](O[C@H]2[C@H](C)[C@@H](O[C@@H]3O[C@H](C)C[C@H](N(C)C)[C@H]3O)[C@](C)(O)C[C@@H](C)CN[C@H](C)[C@@H](O)[C@](C)(O)[C@@H](CC)OC(=O)[C@@H]2C)C[C@@]1(C)OC | 58
0.2 (≈ 0.257 µM) | 1.56 (≈ 2.01 µM) | CCC[C@@]1(O)[C@H](C)O[C@@H](O[C@H]2[C@H](C)[C@@H](O[C@@H]3O[C@H](C)C[C@H](N(C)C)[C@H]3O)[C@](C)(O)C[C@@H](C)CN[C@H](C)[C@@H](O)[C@](C)(O)[C@@H](CC)OC(=O)[C@@H]2C)C[C@@]1(C)OC | 81
0.2 (≈ 0.259 µM) | 1.56 (≈ 2.02 µM) | CC#C[C@@]1(O)[C@H](C)O[C@@H](O[C@H]2[C@H](C)[C@@H](O[C@@H]3O[C@H](C)C[C@H](N(C)C)[C@H]3O)[C@](C)(O)C[C@@H](C)CN[C@H](C)[C@@H](O)[C@](C)(O)[C@@H](CC)OC(=O)[C@@H]2C)C[C@@]1(C)OC | 21
0.78 (≈ 0.986 µM) | 12.5 (≈ 15.8 µM) | CCCC[C@@]1(O)[C@H](C)O[C@@H](O[C@H]2[C@H](C)[C@@H](O[C@@H]3O[C@H](C)C[C@H](N(C)C)[C@H]3O)[C@](C)(O)C[C@@H](C)CN[C@H](C)[C@@H](O)[C@](C)(O)[C@@H](CC)OC(=O)[C@@H]2C)C[C@@]1(C)OC | 
